Each structure is given as a SMILES string. In brackets after ≈: the same amount, converted by molar mass. Bounds are passed on as bounds.

The test system of data set [1] is Pseudomonas aeruginosa. Kind of data set: Antibiotic activity against Pseudomonas aeruginosa NBRC 3080 by microplate dilution assay. Format: functional. The method, boiled down: (§1)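 Minimum inhibitory concentration determined by microplate dilution, inoculum 10⁶ organisms per ml. Strains tested: Bacillus subtilis NBRC 3513, Bacillus megaterium ATCC 19213, Staphylococcus epidermidis NBRC 12933, Staphylococcus aureus NBRC 12732, Pseudomonas aeruginosa NBRC 3080, Escherichia coli NBRC 12734. MIC reported in µg/mL.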

For data set [2], the system named is Bacillus subtilis. As to the kind of experiment: Antibiotic activity against Bacillus subtilis NBRC 3513 by microplate dilution assay. Type of data set: functional. The method, boiled down:
as §1

Data set [3] deals with Priestia megaterium. As to the kind of experiment: Antibiotic activity against Bacillus megaterium ATCC 19213 by microplate dilution assay. Type of data set: functional. The method, boiled down: as §1
The subject of data set [4] is Staphylococcus epidermidis. Kind of data set: Antibiotic activity against Staphylococcus epidermidis NBRC 12933 by microplate dilution assay. Format: functional. A digest of the protocol: as §1
Data set [5] in a line: Cytotoxicity against human red blood cells assessed as hemolysis after 30 mins. Type of data set: cell-based. To be noted: erythrocyte, 0.5 h.
The test system of data set [6] is Staphylococcus aureus. Kind of data set: Antibiotic activity against Staphylococcus aureus NBRC 12732 by microplate dilution assay. Type of data set: functional. A digest of the protocol:
as §1

Data set [7] deals with Escherichia coli. As to the kind of experiment: Antibiotic activity against Escherichia coli NBRC 12734 by microplate dilution assay. Format: functional. A digest of the protocol: as §1

In general, MIC refers to the least concentration at which growth counts as inhibited. Read a high MIC as a need for much substance. On to `CC(C)C[C@@H]1NC(=O)[C@H](CCCN)NC(=O)[C@H](C(C)C)NC(=O)[C@@H](CCC(N)=O)NC(=O)[C@@H]2CCCN2C(=O)[C@@H](Cc2ccccc2)NC(=O)[C@H](CC(C)C)NC(=O)[C@H](CCCN)NC(=O)[C@H](C(C)C)NC(=O)[C@@H](CCC(N)=O)NC(=O)[C@@H]2CCCN2C(=O)[C@@H](Cc2ccccc2)NC1=O`, for which the minimum inhibitory concentration (MIC) in data set [1] was over 100 µg/mL; in data set [2] it was 12.5 µg/mL (≈ 8.94 µM); in data set [3], 12.5 µg/mL (≈ 8.94 µM); in data set [4], 25 µg/mL (≈ 17.9 µM); in data set [6] it was 25 µg/mL (≈ 17.9 µM); in data set [7], over 100 µg/mL. In addition, in data set [5], the Activity entry is “Dose-dependent effect”.

Regarding `CC(C)C[C@@H]1NC(=O)[C@H](CCCN)NC(=O)[C@H](C(C)C)NC(=O)[C@@H](CCCN)NC(=O)[C@@H]2CCCN2C(=O)[C@@H](Cc2ccccc2)NC(=O)[C@H](CC(C)C)NC(=O)[C@H](CCCN)NC(=O)[C@H](C(C)C)NC(=O)[C@@H](CCCN)NC(=O)[C@@H]2CCCN2C(=O)[C@@H](Cc2ccccc2)NC1=O`, the MIC in data set [1] turned out to be 25 µg/mL (≈ 18.3 µM); in data set [2] it was 6.25 µg/mL (≈ 4.56 µM); in data set [3], 6.25 µg/mL (≈ 4.56 µM); in data set [4], 6.25 µg/mL (≈ 4.56 µM); in data set [6], 6.25 µg/mL (≈ 4.56 µM); in data set [7], 25 µg/mL (≈ 18.3 µM). The Activity result in data set [5] is “Dose-dependent effect”.

As for `CCCC[C@H]1NC(=O)[C@@H]2CCCN2C(=O)[C@@H](Cc2ccccc2)NC(=O)[C@H](CC(C)C)NC(=O)[C@H](CCCN)NC(=O)[C@H](C(C)C)NC(=O)[C@@H](CCCC)NC(=O)[C@@H]2CCCN2C(=O)[C@@H](Cc2ccccc2)NC(=O)[C@H](CC(C)C)NC(=O)[C@H](CCCN)NC(=O)[C@H](C(C)C)NC1=O`, the MIC in data set [1] was 50 µg/mL (≈ 36.6 µM); in data set [2], 6.25 µg/mL (≈ 4.57 µM); in data set [3] it was 6.25 µg/mL (≈ 4.57 µM); in data set [4] it was 6.25 µg/mL (≈ 4.57 µM); in data set [6], 3.13 µg/mL (≈ 2.29 µM); in data set [7], 100 µg/mL (≈ 73.1 µM). Moreover, the Activity result in data set [5] is recorded as “Dose-dependent effect”.

As to `CC(C)C[C@@H]1NC(=O)[C@H](CCCN)NC(=O)[C@H](C(C)C)NC(=O)[C@@H](Cc2cnc[nH]2)NC(=O)[C@@H]2CCCN2C(=O)[C@@H](Cc2ccccc2)NC(=O)[C@H](CC(C)C)NC(=O)[C@H](CCCN)NC(=O)[C@H](C(C)C)NC(=O)[C@@H](Cc2cnc[nH]2)NC(=O)[C@@H]2CCCN2C(=O)[C@@H](Cc2ccccc2)NC1=O`, the minimum inhibitory concentration (MIC) in data set [1] was over 100 µg/mL; in data set [2], 12.5 µg/mL (≈ 8.83 µM); in data set [3] it was 12.5 µg/mL (≈ 8.83 µM); in data set [4], 25 µg/mL (≈ 17.7 µM); in data set [6] it was 12.5 µg/mL (≈ 8.83 µM); in data set [7], over 100 µg/mL. Further, in data set [5], the Activity result is “Dose-dependent effect”.

In the case of `CC(C)C[C@@H]1NC(=O)[C@H](CCCN)NC(=O)[C@H](C(C)C)NC(=O)[C@@H](CCCNC(=N)N)NC(=O)[C@@H]2CCCN2C(=O)[C@@H](Cc2ccccc2)NC(=O)[C@H](CC(C)C)NC(=O)[C@H](CCCN)NC(=O)[C@H](C(C)C)NC(=O)[C@@H](CCCNC(=N)N)NC(=O)[C@@H]2CCCN2C(=O)[C@@H](Cc2ccccc2)NC1=O`, the MIC turned out to be 12.5 µg/mL (≈ 8.6 µM) in data set [1]; 6.25 µg/mL (≈ 4.3 µM) in data set [2]; 3.13 µg/mL (≈ 2.15 µM) in data set [3]; 6.25 µg/mL (≈ 4.3 µM) in data set [4]; 3.13 µg/mL (≈ 2.15 µM) in data set [6]; 12.5 µg/mL (≈ 8.6 µM) in data set [7]. Also, the Activity entry in data set [5] is reported as “Dose-dependent effect”.

Consider `CC(C)C[C@@H]1NC(=O)[C@H](CCCN)NC(=O)[C@H](C(C)C)NC(=O)[C@@H](Cc2ccccc2)NC(=O)[C@@H]2CCCN2C(=O)[C@@H](Cc2ccccc2)NC(=O)[C@H](CC(C)C)NC(=O)[C@H](CCCN)NC(=O)[C@H](C(C)C)NC(=O)[C@@H](Cc2ccccc2)NC(=O)[C@@H]2CCCN2C(=O)[C@@H](Cc2ccccc2)NC1=O`, for which the MIC is 100 µg/mL (≈ 69.6 µM) in data set [1]; 6.25 µg/mL (≈ 4.35 µM) in data set [2]; 6.25 µg/mL (≈ 4.35 µM) in data set [3]; 12.5 µg/mL (≈ 8.71 µM) in data set [4]; 12.5 µg/mL (≈ 8.71 µM) in data set [6]; over 100 µg/mL in data set [7]. Further, the Activity result in data set [5] was “Dose-dependent effect”.

Consider `CCC[C@H]1NC(=O)[C@@H]2CCCN2C(=O)[C@@H](Cc2ccccc2)NC(=O)[C@H](CC(C)C)NC(=O)[C@H](CCCN)NC(=O)[C@H](C(C)C)NC(=O)[C@@H](CCC)NC(=O)[C@@H]2CCCN2C(=O)[C@@H](Cc2ccccc2)NC(=O)[C@H](CC(C)C)NC(=O)[C@H](CCCN)NC(=O)[C@H](C(C)C)NC1=O`, for which the MIC in data set [1] was over 100 µg/mL; in data set [2] it was 12.5 µg/mL (≈ 9.33 µM); in data set [3] it was 12.5 µg/mL (≈ 9.33 µM); in data set [4], 25 µg/mL (≈ 18.7 µM); in data set [6], 12.5 µg/mL (≈ 9.33 µM); in data set [7] it was over 100 µg/mL. Further, the Activity entry in data set [5] is “Dose-dependent effect”.

`CC(C)C[C@@H]1NC(=O)[C@H](CCCN)NC(=O)[C@H](C(C)C)NC(=O)[C@@H](CC(C)C)NC(=O)[C@@H]2CCCN2C(=O)[C@@H](Cc2ccccc2)NC(=O)[C@H](CC(C)C)NC(=O)[C@H](CCCN)NC(=O)[C@H](C(C)C)NC(=O)[C@@H](CC(C)C)NC(=O)[C@@H]2CCCN2C(=O)[C@@H](Cc2ccccc2)NC1=O`: the MIC in data set [1] is 100 µg/mL (≈ 73.1 µM); in data set [2], 6.25 µg/mL (≈ 4.57 µM); in data set [3] it was 6.25 µg/mL (≈ 4.57 µM); in data set [4], 12.5 µg/mL (≈ 9.14 µM); in data set [6], 12.5 µg/mL (≈ 9.14 µM); in data set [7] it was over 100 µg/mL. Moreover, the Activity entry in data set [5] is given as “Dose-dependent effect”.

Regarding `CC(C)C[C@@H]1NC(=O)[C@H](CCCN)NC(=O)[C@H](C(C)C)NC(=O)[C@@H]([C@H](C)O)NC(=O)[C@@H]2CCCN2C(=O)[C@@H](Cc2ccccc2)NC(=O)[C@H](CC(C)C)NC(=O)[C@H](CCCN)NC(=O)[C@H](C(C)C)NC(=O)[C@@H]([C@H](C)O)NC(=O)[C@@H]2CCCN2C(=O)[C@@H](Cc2ccccc2)NC1=O` [listing 1 of 2 here], the Activity result in data set [5] is listed as “Dose-dependent effect”.

Turning to `CC(C)C[C@@H]1NC(=O)[C@H](CCCN)NC(=O)[C@H](C(C)C)NC(=O)[C@@H]([C@H](C)O)NC(=O)[C@@H]2CCCN2C(=O)[C@@H](Cc2ccccc2)NC(=O)[C@H](CC(C)C)NC(=O)[C@H](CCCN)NC(=O)[C@H](C(C)C)NC(=O)[C@@H]([C@H](C)O)NC(=O)[C@@H]2CCCN2C(=O)[C@@H](Cc2ccccc2)NC1=O` [listing 2 of 2 here], the minimum inhibitory concentration (MIC) was over 100 µg/mL in data set [1]; 100 µg/mL (≈ 74.4 µM) in data set [2]; 100 µg/mL (≈ 74.4 µM) in data set [3]; 100 µg/mL (≈ 74.4 µM) in data set [4]; 50 µg/mL (≈ 37.2 µM) in data set [6]; over 100 µg/mL in data set [7].

As for `CC(C)C[C@@H]1NC(=O)[C@H](CCCN)NC(=O)[C@H](C(C)C)NC(=O)[C@@H](C(C)C)NC(=O)[C@@H]2CCCN2C(=O)[C@@H](Cc2ccccc2)NC(=O)[C@H](CC(C)C)NC(=O)[C@H](CCCN)NC(=O)[C@H](C(C)C)NC(=O)[C@@H](C(C)C)NC(=O)[C@@H]2CCCN2C(=O)[C@@H](Cc2ccccc2)NC1=O`, the MIC in data set [1] was over 100 µg/mL; in data set [2] it was 6.25 µg/mL (≈ 4.67 µM); in data set [3] it was 6.25 µg/mL (≈ 4.67 µM); in data set [4], 12.5 µg/mL (≈ 9.33 µM); in data set [6], 12.5 µg/mL (≈ 9.33 µM); in data set [7] it was over 100 µg/mL. For the same molecule, in data set [5], the Activity entry is “Dose-dependent effect”.

With `CC(C)C[C@@H]1NC(=O)[C@H](CCCN)NC(=O)[C@H](C(C)C)NC(=O)[C@@H](CCCCN)NC(=O)[C@@H]2CCCN2C(=O)[C@@H](Cc2ccccc2)NC(=O)[C@H](CC(C)C)NC(=O)[C@H](CCCN)NC(=O)[C@H](C(C)C)NC(=O)[C@@H](CCCCN)NC(=O)[C@@H]2CCCN2C(=O)[C@@H](Cc2ccccc2)NC1=O`, the MIC is 12.5 µg/mL (≈ 8.94 µM) in data set [1]; 6.25 µg/mL (≈ 4.47 µM) in data set [2]; 6.25 µg/mL (≈ 4.47 µM) in data set [3]; 6.25 µg/mL (≈ 4.47 µM) in data set [4]; 6.25 µg/mL (≈ 4.47 µM) in data set [6]; 25 µg/mL (≈ 17.9 µM) in data set [7]. Further, the Activity result in data set [5] is reported as “Dose-dependent effect”.

The values above are taken from ChEMBL document CHEMBL1153598, “Syntheses of low-hemolytic antimicrobial gratisin peptides” (Bioorg Med Chem Lett, 2009).
